Our source for the Ki, Ratio Ki and Activity values is ChEMBL document CHEMBL1909537, “1-Aryl-5-(1H-pyrrol-1-yl)-1H-pyrazole-3-carboxamide: an effective scaffold for the design of either CB1 or CB2 receptor ligands” (Eur J Med Chem, 2011).

SMILES strings stand for the structures. Calls of active or inactive are those of the source. No cut-off for these calls is given here. Where only a bound is given, the exact number is not on record here.

In one assay the target is Cannabinoid receptor 1 (Homo sapiens, UniProt P21554). Description: Displacement of [3H]CP-55,940 from recombinant human CB1 receptor expressed in HEK cells. It counts as cell-based, HEK293. In outline: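 Competition binding on membranes of HEK cells transfected with human CB1, using [3H]-CP-55,940 at 0.14 nM (radioligand Kd 0.18 nM). Displacement curves give IC50, converted to Ki by the Cheng-Prusoff equation. Reference ligands run in parallel.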
Cannabinoid receptor 1, sequence (P21554 whole entry): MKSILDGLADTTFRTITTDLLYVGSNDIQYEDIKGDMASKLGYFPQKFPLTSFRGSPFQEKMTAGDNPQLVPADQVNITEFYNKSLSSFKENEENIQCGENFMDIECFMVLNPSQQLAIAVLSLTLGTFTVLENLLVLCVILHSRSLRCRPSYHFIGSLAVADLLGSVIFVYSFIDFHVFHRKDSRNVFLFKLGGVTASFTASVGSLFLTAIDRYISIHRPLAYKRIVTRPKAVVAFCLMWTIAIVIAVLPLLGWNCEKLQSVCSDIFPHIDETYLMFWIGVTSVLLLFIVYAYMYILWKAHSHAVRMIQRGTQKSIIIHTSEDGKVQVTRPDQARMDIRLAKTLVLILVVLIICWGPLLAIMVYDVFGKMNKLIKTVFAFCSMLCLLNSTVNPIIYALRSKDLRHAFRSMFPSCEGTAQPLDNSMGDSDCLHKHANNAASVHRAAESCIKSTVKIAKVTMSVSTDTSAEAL
A general note: In a radioligand displacement assay an active substance lowers the binding of a labelled ligand.

The species named for assay [1] is Homo sapiens. Description: Selectivity index, ratio of Ki for recombinant human CB1 receptor to Ki for recombinant human CB2 receptor. In a few lines:
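Index computed as Ki(CB1)/Ki(CB2). Each Ki comes from [3H]-CP-55,940 displacement on transfected HEK membranes (0.14 nM radioligand for CB1, 0.084 nM for CB2) via Cheng-Prusoff.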

A further assay has as its target Cannabinoid receptor 2 (Homo sapiens, UniProt P34972). Description: Displacement of [3H]CP-55,940 from recombinant human CB2 receptor expressed in HEK cells. The assay is classed as cell-based, HEK293. In a few lines:
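Competition binding on membranes of HEK cells transfected with human CB2, using [3H]-CP-55,940 at 0.084 nM (radioligand Kd 0.31 nM). Displacement curves give IC50, converted to Ki by the Cheng-Prusoff equation. Reference ligands run in parallel.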

The species named for assay [2] is Homo sapiens. Briefly: Selectivity index, ratio of Ki for recombinant human CB2 receptor to Ki for recombinant human CB1 receptor. In outline:
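Index computed as Ki(CB2)/Ki(CB1). Each Ki comes from [3H]-CP-55,940 displacement on transfected HEK membranes (0.14 nM radioligand for CB1, 0.084 nM for CB2) via Cheng-Prusoff.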

Assay [3] deals with Rattus norvegicus. Briefly: Reduction in sucrose intake in Wistar rat at 2 mg/kg, ip administered 30 mins before lights off measured 6 hrs after lights off relative to vehicle-treated control. It counts as functional. Set-up: scale not given: the % may be the effect or the level left. The note with it: route intraperitoneal. In a few lines:
(§1)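 Wistar rats had free access to 1% w/v sucrose solution, water and regular chow. On test day they were split into groups of n = 15, matched on body weight and on sucrose and food intake over the prior 3 days. Drug was suspended in saline with 0.05% v/v Tween 80 and given ip at 0, 1 or 2 mg/kg (3 mL/kg), 30 min before lights off. Data were analysed by ANOVA with Newman-Keuls test.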

Assay [4] has as its system Rattus norvegicus. Briefly: Reduction in water intake in Wistar rat at 2 mg/kg, ip administered 30 mins before lights off measured 6 hrs after lights off relative to vehicle-treated control. It counts as functional, organism-based. Set-up: dose 2 mg/kg. In outline:
as §1

Assay [5] deals with Rattus norvegicus. Briefly: Reduction in food intake in Wistar rat at 2 mg/kg, ip administered 30 mins before lights off measured 6 hrs after lights off relative to vehicle-treated control. The assay is classed as functional, organism-based. Set-up: dose 2 mg/kg. In a few lines: as §1

Cannabinoid receptor 2, sequence (P34972 whole entry): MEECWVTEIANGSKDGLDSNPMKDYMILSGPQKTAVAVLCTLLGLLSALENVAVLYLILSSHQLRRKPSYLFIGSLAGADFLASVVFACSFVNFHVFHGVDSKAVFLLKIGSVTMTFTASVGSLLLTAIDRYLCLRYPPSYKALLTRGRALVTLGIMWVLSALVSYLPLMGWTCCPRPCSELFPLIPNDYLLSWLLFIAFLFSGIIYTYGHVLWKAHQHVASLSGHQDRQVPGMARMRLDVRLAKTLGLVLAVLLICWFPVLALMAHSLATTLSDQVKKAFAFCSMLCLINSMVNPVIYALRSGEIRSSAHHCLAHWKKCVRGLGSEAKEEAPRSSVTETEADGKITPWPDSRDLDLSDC

Usually Ki stands for a measure of affinity in units of concentration, obtained from inhibition or displacement. Regarding `Cc1c(C(=O)NC2CCCCC2)nn(-c2ccc(Cl)c(Cl)c2)c1-n1c(Cl)ccc1Cl`, the Ki at Cannabinoid receptor 1 is 5.6 nM; on Cannabinoid receptor 2, 1.3 nM. Moreover, the Ratio Ki was 4.31 in the assay filed under Homo sapiens [1] and 0.23 in the assay listed under Homo sapiens [2].

As for `Cc1c(C(=O)NCc2ccc(Cl)c(Cl)c2)nn(-c2ccc(Cl)c(Cl)c2)c1-n1c(Cl)ccc1Cl`, the Ki was found to be 55.6 nM on Cannabinoid receptor 1 and 162 nM at Cannabinoid receptor 2. For the same compound, the Ratio Ki in the assay listed under Homo sapiens [1] amounted to 0.34; in the assay listed under Homo sapiens [2] it was 2.9.

Consider `Cc1c(C(=O)NC2CCCCC2)nn(-c2ccc(Cl)cc2Cl)c1-n1cccc1Cl`, for which the inhibition constant Ki was 7.7 nM at Cannabinoid receptor 1 and 18.3 nM on Cannabinoid receptor 2. The Ratio Ki in the assay filed under Homo sapiens [1] turned out to be 0.4; in the assay filed under Homo sapiens [2], 2.4.

For the compound `Cc1c(C(=O)NCc2ccc(Cl)c(Cl)c2)nn(-c2ccc(Cl)cc2Cl)c1-n1cccc1Cl`, the inhibition constant (Ki) on Cannabinoid receptor 1 turned out to be 25.2 nM; on Cannabinoid receptor 2, 98.5 nM. In addition, the Ratio Ki in the assay listed under Homo sapiens [1] was 0.26; in the assay filed under Homo sapiens [2] it was 3.9.

`CCc1c(C(=O)NCc2ccc(Cl)c(Cl)c2)nn(-c2ccc(Cl)c(Cl)c2)c1-n1c(C)ccc1C`: the inhibitory constant (Ki) at Cannabinoid receptor 1 is 966 nM; at Cannabinoid receptor 2, 114 nM. The Ratio Ki in the assay filed under Homo sapiens [1] was 8.49; in the assay listed under Homo sapiens [2] it was 0.118.

With `CCc1c(C(=O)NC2CCCCC2)nn(-c2ccc(Cl)c(Cl)c2)c1-n1c(C)ccc1C`, the values for the Ki on Cannabinoid receptor 1 and on Cannabinoid receptor 2 were 48 nM and 1.7 nM, respectively. The Ratio Ki came out at 28.2 in the assay filed under Homo sapiens [1] and 0.035 in the assay filed under Homo sapiens [2].

Take `CCc1ccc(CC)n1-c1c(C)c(C(=O)NC2CCCCC2)nn1-c1ccc(Cl)c(Cl)c1`: the inhibition constant Ki on Cannabinoid receptor 1 was 136 nM; at Cannabinoid receptor 2, 410 nM. Moreover, the Ratio Ki in the assay filed under Homo sapiens [1] turned out to be 0.33; in the assay listed under Homo sapiens [2], 3.

`CCc1c(C(=O)NCc2ccc(Cl)c(Cl)c2)nn(-c2ccc(Cl)cc2Cl)c1-n1cccc1`: the inhibition constant (Ki) at Cannabinoid receptor 1 is 48.7 nM; at Cannabinoid receptor 2, 455 nM. The Ratio Ki came to 0.11 in the assay filed under Homo sapiens [1] and 9.3 in the assay filed under Homo sapiens [2].

As to `Cc1c(C(=O)NCc2ccc(Cl)c(Cl)c2)nn(-c2ccc(Cl)c(Cl)c2)c1-n1cccc1Cl`, the inhibition constant (Ki) came out at 74.1 nM on Cannabinoid receptor 1 and 53.9 nM at Cannabinoid receptor 2. For the same compound, the Ratio Ki was 1.38 in the assay listed under Homo sapiens [1] and 0.73 in the assay filed under Homo sapiens [2].

With `Cc1c(C(=O)NCc2ccc(Cl)c(Cl)c2)nn(-c2ccc(Cl)cc2Cl)c1-n1c(Cl)ccc1Cl`, the Ki at Cannabinoid receptor 1 was 66.1 nM; at Cannabinoid receptor 2 it was 135 nM. Moreover, the Ratio Ki came out at 0.49 in the assay listed under Homo sapiens [1] and 2 in the assay listed under Homo sapiens [2].

With `CCc1ccc(CC)n1-c1c(C)c(C(=O)NCc2ccc(Cl)c(Cl)c2)nn1-c1ccc(Cl)c(Cl)c1`, the inhibition constant Ki on Cannabinoid receptor 1 and at Cannabinoid receptor 2 was above 10000 nM in each case.

For the compound `Cc1c(C(=O)NC2CCCCC2)nn(-c2ccc(Cl)cc2Cl)c1-n1c(Cl)ccc1Cl`, the values for the Ki on Cannabinoid receptor 1 and on Cannabinoid receptor 2 were 9.4 nM and 19.1 nM, respectively. For the same compound, the values for the Ratio Ki in the assay filed under Homo sapiens [1] and in the assay listed under Homo sapiens [2] were 0.49 and 2, respectively.

Turning to `CCc1c(C(=O)NC2CCCCC2)nn(-c2ccc(Cl)cc2Cl)c1-n1cccc1`, the results for the Ki on Cannabinoid receptor 1 and at Cannabinoid receptor 2 were 3 nM and 15.8 nM, respectively. Also, the Ratio Ki was 0.19 in the assay filed under Homo sapiens [1] and 5.3 in the assay listed under Homo sapiens [2].

For `CCc1c(C(=O)NCc2ccc(Cl)c(Cl)c2)nn(-c2ccc(Cl)c(Cl)c2)c1-n1cccc1`, the inhibitory constant (Ki) came out at 454 nM on Cannabinoid receptor 1 and 29.6 nM at Cannabinoid receptor 2. Further, the Ratio Ki in the assay listed under Homo sapiens [1] came out at 15.3; in the assay filed under Homo sapiens [2], 0.065.

As for `CCc1c(C(=O)NCc2ccc(Cl)c(Cl)c2)nn(-c2ccc(Cl)cc2Cl)c1-n1c(C)ccc1C`, the values for the inhibitory constant (Ki) on Cannabinoid receptor 1 and on Cannabinoid receptor 2 were 56.1 nM and 53.1 nM, respectively. The Ratio Ki came to 0.94 in the assay filed under Homo sapiens [1] and 1.06 in the assay listed under Homo sapiens [2].

Take `Cc1c(C(=O)NC2CCCCC2)nn(-c2ccc(Cl)cc2Cl)c1-n1cc2c(c1)CCCC2`: the inhibition constant Ki turned out to be 2.3 nM on Cannabinoid receptor 1 and 376 nM at Cannabinoid receptor 2. Further, the Ratio Ki was found to be 0.006 in the assay filed under Homo sapiens [1] and 164 in the assay listed under Homo sapiens [2]. Further, in the assay with Rattus norvegicus [3], the Activity turned out to be 25%. For the same compound, the result with Rattus norvegicus [4] and in the assay on Rattus norvegicus [5] was inactive.

On to `CCc1c(C(=O)NC2CCCCC2)nn(-c2ccc(Cl)c(Cl)c2)c1-n1cccc1`, for which the Ki at Cannabinoid receptor 1 came out at 15.3 nM; at Cannabinoid receptor 2, 0.51 nM. The Ratio Ki in the assay listed under Homo sapiens [1] is 30; in the assay filed under Homo sapiens [2], 0.033.

As to `Cc1c(C(=O)NCc2ccc(Cl)c(Cl)c2)nn(-c2ccc(Cl)cc2Cl)c1-n1cc2c(c1)CCCC2`, the Ki at Cannabinoid receptor 1 came to 45.9 nM; on Cannabinoid receptor 2, 72.9 nM. The Ratio Ki in the assay listed under Homo sapiens [1] amounted to 0.63; in the assay listed under Homo sapiens [2], 1.6.

Regarding `Cc1c(C(=O)NC2CCCCC2)nn(-c2ccc(Cl)c(Cl)c2)c1-n1cccc1Cl`, the values for the Ki on Cannabinoid receptor 1 and on Cannabinoid receptor 2 were 8.6 nM and 0.9 nM, respectively. Moreover, the values for the Ratio Ki in the assay listed under Homo sapiens [1] and in the assay filed under Homo sapiens [2] were 9.56 and 0.11, respectively.

For the compound `CCc1c(C(=O)NC2CCCCC2)nn(-c2ccc(Cl)cc2Cl)c1-n1c(C)ccc1C`, the Ki was determined as 6.7 nM on Cannabinoid receptor 1 and 754 nM on Cannabinoid receptor 2. The values for the Ratio Ki in the assay listed under Homo sapiens [1] and in the assay listed under Homo sapiens [2] were 0.009 and 112, respectively.
